Data as given in ChEMBL document CHEMBL2176900, “Design and synthesis of a novel series of bicyclic heterocycles as potent γ-secretase modulators” (J Med Chem, 2012).

What was measured:
Mus musculus [1] = assay: Antialzheimer activity in CD1 mouse assessed as amyloid beta 42 level in brain at 10 mg/kg, po at 48 hrs by ELISA relative to control; assay type: functional
Summary of the method: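 Male CD1 mice, fasted overnight, received a single 10 or 30 mg/kg oral dose. Brain was sampled at an added 48 h time point. The DEA-soluble brain fraction was neutralized and Aβ42 was measured by sandwich ELISA with fluorogenic read-out. Values are % versus vehicle.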

Brain = assay: Drug uptake in CD1 mouse brain at 10 mg/kg, po at 48 hrs by LC-MS/MS analysis; assay type: ADME, organism-based; design: dose 10 mg/kg, route oral; conditions: in vivo, BLD = below limit of detection
Summary of the method: (§1)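 Overnight-fasted male CD1 mice received one oral dose (10 or 30 mg/kg) in 20% Captisol. After sacrifice, the left brain hemisphere was stored at −18 °C. Compound level was quantified by a qualified LC-MS/MS method, alongside EDTA plasma spun at 1900g, 4 °C. n = 4 per time point.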

Canis familiaris [2] = assay: Antialzheimer activity in beagle dog assessed as amyloid beta 42 level in cerebrospinal fluid at 20 mg/kg, po at 8 hrs by ELISA relative to control
[3] = Oral bioavailability in beagle dog at 5 mg/kg; assay type: ADME, organism-based, Canis lupus familiaris; conditions: in vivo
Mus musculus [4] = assay: Antialzheimer activity in CD1 mouse assessed as amyloid beta 38 level in brain at 10 mg/kg, po at 8 hrs by ELISA relative to control; assay type: functional
Summary of the method: (§2)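 Male CD1 SPF mice, fasted overnight, got a single oral dose of 10 or 30 mg/kg. At each time point the right brain hemisphere was homogenized in 0.4% DEA/50 mM NaCl with protease inhibitors and spun at 221300g for 50 min. The supernatant was neutralized with Tris-HCl pH 6.8. Aβ38 or Aβ42 was read by sandwich ELISA with a fluorogenic peroxidase substrate (ex 320/em 420 nm). Results are mean % change versus T = 0 h, n = 4.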

[5] = Plasma concentration in CD1 mouse at 10 mg/kg, po at 4 hrs by LC-MS/MS analysis; assay type: ADME, organism-based; design: dose 10 mg/kg, route oral
Rattus norvegicus [6] = assay: Antialzheimer activity in Sprague-Dawley rat assessed as amyloid beta 38 level in brain at 10 mg/kg, po at 25 hrs by ELISA relative to control; assay type: functional
Summary of the method: (§3)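 Male Sprague-Dawley rats (180-220 g), fasted overnight, were given 10 mg/kg by gastric intubation as a 5 mg/mL suspension in 0.5% methocellulose. At 2, 4, 7 and 25 h, 50 μL CSF was taken from the cisterna magna under isoflurane, then brain was collected. Aβ37/38/40/42 were measured by MesoScale Discovery sandwich immunoassays. Results are mean % change versus T = 0 h, n = 5.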

[7] = Drug uptake in CD1 mouse brain at 30 mg/kg, po at 24 hrs by LC-MS/MS analysis; assay type: ADME, organism-based; design: dose 30 mg/kg, route oral; conditions: read-out: Drug uptake; summary of the method: as §1
[8] = Plasma concentration in CD1 mouse at 10 mg/kg, po at 24 hrs by LC-MS/MS analysis; assay type: ADME, organism-based; design: dose 10 mg/kg, route oral
Summary of the method: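 Mice received a single 10 or 30 mg/kg oral dose. Plasma was sampled at several time points up to 48 h, with EDTA plasma obtained by centrifugation at 1900g, 10 min, 4 °C. Compound was quantified by LC-MS/MS, n = 4.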

Mus musculus [9] = assay: Antialzheimer activity in CD1 mouse assessed as amyloid beta 42 level in brain at 10 mg/kg, po at 4 hrs by ELISA relative to control; assay type: functional; summary of the method: as §2
Cytochrome P450 2D6 = Cytochrome P450 2D6 (Homo sapiens, UniProt P10635); assay: Inhibition of CYP2D6 in human liver microsomes using dextrometorphan as substrate; assay type: ADME, Microsome
Canis familiaris [10] = assay: Antialzheimer activity in beagle dog assessed as amyloid beta 42 level in cerebrospinal fluid at 20 mg/kg, po at 4 hrs by ELISA relative to control
[11] = Drug uptake in CD1 mouse brain at 30 mg/kg, po at 8 hrs by LC-MS/MS analysis; assay type: ADME, organism-based; design: dose 30 mg/kg, route oral; conditions: read-out: Drug uptake; summary of the method: as §1
[12] = Thermodynamic solubility in buffer at pH 7.4; assay type: physicochemical; conditions: read-out: Therm_solubility
Summary of the method: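 Thermodynamic solubility was measured in pH 4.0 and pH 7.4 buffers, 0.01 N HCl, and fasted-state and fed-state simulated intestinal fluids (FaSSIF, FeSSIF). Results are in […].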

MDR1 = assay: Apparent permeability from basal to apical side of pig LLCPK1 cells expressing MDR1; assay type: ADME, cell-based, Sus scrofa; conditions: LLC-PK1
Cytochrome P450 2C9 = Cytochrome P450 2C9 (Homo sapiens, UniProt P11712); assay: Inhibition of CYP2C9 in human liver microsomes using tolbutamide as substrate; assay type: ADME, Microsome
Rattus norvegicus [13] = assay: Antialzheimer activity in Sprague-Dawley rat assessed as amyloid beta 40 level in brain at 10 mg/kg, po at 2 hrs by ELISA relative to control; assay type: functional; summary of the method: as §3
Mus musculus [14] = assay: Antialzheimer activity in CD1 mouse assessed as reduction in amyloid beta 42 level in brain at 30 mg/kg, po at 4 hrs by ELISA relative to control; assay type: functional
Summary of the method: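 Screening used fasted male CD1 mice dosed once orally at 30 mg/kg as a suspension in 20% Captisol in water. Mice were killed at 4 h. Aβ42 in the DEA-soluble hemisphere extract was measured by sandwich ELISA. Values are the mean of at least six animals, as % lowering versus untreated mice; a reduction above 20% counts as significant.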

Rattus norvegicus [15] = assay: Antialzheimer activity in Sprague-Dawley rat assessed as amyloid beta 37 level in CSF at 10 mg/kg, po at 7 hrs by ELISA relative to control; assay type: functional; summary of the method: as §3
Mus musculus [16] = assay: Inhibition of gamma-secretase in CD1 mouse assessed as total amyloid beta level in brain at 10 mg/kg, po at 8 hrs by ELISA relative to control; assay type: functional; design: scale not given: the % may be the effect or the level left
Summary of the method: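 Fasted male CD1 SPF mice were dosed orally at 10 or 30 mg/kg in 20% Captisol. Right hemisphere was homogenized in 0.4% DEA/50 mM NaCl and the high-speed supernatant neutralized. Aβtotal ELISA used N-terminal JRF/rAβ/2 capture, biotinylated 4G8 and streptavidin-peroxidase, then a fluorogenic substrate (ex 320/em 420 nm). Standards spanned 10000–0.3 pg/mL. Values are % change vs T = 0 h, n = 4.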

[17] = Drug uptake in CD1 mouse brain at 10 mg/kg, po at 8 hrs by LC-MS/MS analysis; assay type: ADME, organism-based; design: dose 10 mg/kg, route oral; conditions: read-out: Drug uptake; summary of the method: as §1
Liver microsomes = assay: Drug metabolism in human liver microsome assessed as reactive metabolite formation by gultathione-trapping assay; assay type: ADME
Salmonella typhimurium = assay: Genotoxicity against Salmonella typhimurium by AMES 2 test; assay type: toxicity, organism-based; conditions: salmonella enterica subsp. enterica serovar typhimurium
Rattus norvegicus [18] = assay: Antialzheimer activity in Sprague-Dawley rat assessed as amyloid beta 38 level in CSF at 10 mg/kg, po at 2 hrs by ELISA relative to control; assay type: functional; summary of the method: as §3
Canis familiaris [19] = assay: Antialzheimer activity in beagle dog assessed as amyloid beta 38 level in cerebrospinal fluid at 20 mg/kg, po at 8 hrs by ELISA relative to control
Rattus norvegicus [20] = assay: Antialzheimer activity in Sprague-Dawley rat assessed as amyloid beta 37 level in brain at 10 mg/kg, po at 25 hrs by ELISA relative to control; assay type: functional; summary of the method: as §3

Cytochrome P450 2C9, sequence (P11712 whole entry): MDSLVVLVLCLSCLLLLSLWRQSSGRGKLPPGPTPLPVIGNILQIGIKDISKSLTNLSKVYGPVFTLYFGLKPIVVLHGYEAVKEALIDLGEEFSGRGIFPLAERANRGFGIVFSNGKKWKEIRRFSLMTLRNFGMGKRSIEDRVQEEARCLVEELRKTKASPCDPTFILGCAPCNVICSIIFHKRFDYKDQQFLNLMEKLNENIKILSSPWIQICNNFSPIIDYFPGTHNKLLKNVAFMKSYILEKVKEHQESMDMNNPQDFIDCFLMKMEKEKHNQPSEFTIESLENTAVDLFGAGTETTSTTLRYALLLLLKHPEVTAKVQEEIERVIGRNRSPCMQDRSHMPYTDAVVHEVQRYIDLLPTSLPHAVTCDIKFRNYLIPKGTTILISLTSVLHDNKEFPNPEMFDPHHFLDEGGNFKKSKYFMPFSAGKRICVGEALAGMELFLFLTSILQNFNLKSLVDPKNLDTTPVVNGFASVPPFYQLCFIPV
Cytochrome P450 2D6, sequence (P10635 whole entry): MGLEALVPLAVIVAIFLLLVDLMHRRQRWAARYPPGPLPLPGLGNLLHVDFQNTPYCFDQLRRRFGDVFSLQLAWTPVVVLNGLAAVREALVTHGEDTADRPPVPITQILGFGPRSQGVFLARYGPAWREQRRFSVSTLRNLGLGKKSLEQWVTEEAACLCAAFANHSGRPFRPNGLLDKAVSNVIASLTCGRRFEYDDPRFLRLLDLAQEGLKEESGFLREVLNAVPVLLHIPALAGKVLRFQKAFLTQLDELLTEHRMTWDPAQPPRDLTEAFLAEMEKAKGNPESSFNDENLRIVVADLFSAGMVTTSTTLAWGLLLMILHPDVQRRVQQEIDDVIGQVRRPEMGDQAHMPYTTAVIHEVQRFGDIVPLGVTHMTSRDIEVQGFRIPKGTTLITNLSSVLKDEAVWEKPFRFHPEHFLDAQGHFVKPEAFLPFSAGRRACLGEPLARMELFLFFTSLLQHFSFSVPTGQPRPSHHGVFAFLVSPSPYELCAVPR

## COc1nc(Nc2cccc3c2nc(-c2ccc(F)cc2)n3C)ccc1-n1cnc(C)c1
Mus musculus [1]
  Activity: 101%
Brain
  Drug uptake: BLD
Canis familiaris [2]
  Activity: 52%
[3]
  bioavailability: 64%
Mus musculus [4]
  Activity: 124%
[5]
  concentration at 4 h: 5300 nM
Rattus norvegicus [6]
  Activity: 105%
[7]
  concentration at 24 h: 440 nM
[8]
  concentration at 24 h: 4 nM
Mus musculus [9]
  Activity: 49%
Cytochrome P450 2D6
  IC50: 3.6 µM
Canis familiaris [10]
  Activity: 81%
[11]
  concentration at 8 h: 12000 nM
[12]
  solubility thermodynamic: < 1 µg/mL
MDR1
  Papp B→A: 4 ×10⁻⁶ cm/s
Cytochrome P450 2C9
  IC50: 21.9 µM
Rattus norvegicus [13]
  Activity: 77%
Mus musculus [14]
  inhibition in vivo at 30 mg/kg: 62%
Rattus norvegicus [15]
  Activity: 929%
Mus musculus [16]
  Activity: 86%
[17]
  concentration at 8 h: 1900 nM
Liver microsomes
  Drug metabolism: Not Active
Salmonella typhimurium
  Activity: Non-toxic
Rattus norvegicus [18]
  Activity: 162%
Canis familiaris [19]
  Activity: 184%
Rattus norvegicus [20]
  Activity: 128%
